{"source": "PubChem BioAssay AID743061", "about": "(The Scripps Research Institute Molecular Screening Center, 2013)"}
{"biological_target": "Methionine--tRNA ligase, mitochondrial (Homo sapiens) (UniProt Q96GW9)", "test": "human mtMetRS tRNA charging inhibition – biochemical, radioactivity, round 1, selectivity assay for T. brucei MetRS inhibitor project, late-stage follow-up (AID 743061);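 also: 0% = DMSO with full reaction and 100% = DMSO wells lacking tRNA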", "details": "recombinant human mtMetRS, [3H]Met tRNA charging, at 1 µM, stronger effect = higher value", "outline": "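System: recombinant human mitochondrial methionyl-tRNA synthetase (MetRS); Buffer or medium: pH 8.0 reaction buffer containing 2.5 mM ATP; Controls: high DMSO, low without tRNA; Reagent: [3H]Met 240 nM plus bulk E. coli tRNA; Schedule: 15 min preincubation, 1 h reaction, room temperature; Measured by: scintillation counts of TCA-precipitated charged tRNA on filters.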", "units": {"inhibition": "%"}}
{"smiles": "O=C(NCc1nc2ccccc2[nH]1)C1=C[C@@H](c2ccc(Br)cc2)C[C@@H](OCCCCO)O1", "inhibition": -9.46}
{"smiles": "COc1ccccc1NS(=O)(=O)c1cccc(NC(=O)Nc2ccccc2)c1", "inhibition": -9.69}
{"smiles": "CCCCn1c(CCNC(=O)c2ccc(F)cc2)nc2ccccc21", "inhibition": 3.64}
{"smiles": "O=C(NCc1nc2ccccc2[nH]1)C1=C[C@@H](c2ccc(Br)cc2)C[C@@H](OCc2ccc(CO)cc2)O1", "inhibition": -11.6}
{"smiles": "C[C@H](O)[C@@H]1C(=O)N2CCc3c([nH]c4ccccc34)[C@@H]2C[C@@H]1N(C)Cc1ccc2c(c1)OCO2", "inhibition": -17.7}
{"smiles": "COc1ccccc1-n1c(SCC(=O)Nc2ccc(Cl)cc2)nc(O)c(Cc2ccccc2)c1=O", "inhibition": -31.6}
{"smiles": "O=C(C[C@H]1C(=O)N(Cc2ccccc2)C[C@@H]1c1ccc(Br)cc1)Nc1ccc(Br)cc1", "inhibition": -13}
{"smiles": "O=C1CC(N(CCc2ccccc2)C(=S)Nc2ccccc2)C(=O)N1c1ccc(Br)cc1", "note": "(stereo not given)", "inhibition": -25.5}
{"smiles": "O=C1CC(NCCc2ccccc2)C(=O)N1c1ccc(Br)cc1", "note": "(stereo not given)", "inhibition": -12.9}
{"smiles": "CC(C)(C)[C@@H]1C=C(C(=O)NCc2nc3ccccc3[nH]2)O[C@H](OCc2ccc(CO)cc2)C1", "inhibition": -10.6}
{"smiles": "CC(CC(=O)Nc1cccc(Br)c1)=NNC(=O)c1ccc(O)cc1O", "inhibition": -24.6}
{"smiles": "O=C(NCc1nc2ccccc2[nH]1)C1=C[C@H](c2ccccc2)C[C@H](OCc2ccc(CO)cc2)O1", "inhibition": -8.08}
{"smiles": "COc1cccc(NC(=O)CSc2nnc3c(n2)[nH]c2ccc(C)cc23)c1", "inhibition": 49.7}
{"smiles": "Cc1cc2cc(C(=O)N3CCCC(c4nc5ccccc5[nH]4)C3)ccc2o1", "note": "(stereo not given)", "inhibition": -13.2}
{"smiles": "CN(CC(=O)Nc1ccc(Cl)cc1)C(=O)c1ccc(-n2cncn2)c([N+](=O)[O-])c1", "inhibition": -36.7}
{"smiles": "O=C(NCCc1nc2ccccc2[nH]1)c1ccc(Cl)cc1Cl", "inhibition": 16.4}
{"smiles": "COc1ccc(NC(=O)CSc2nnc3c4cc(C)ccc4n(C)c3n2)cc1", "inhibition": -0.75}
{"smiles": "CC(=O)c1ccc(N2CCN(C(=O)CCCn3c(=O)[nH]c4ccc(Br)cc4c3=O)CC2)cc1", "inhibition": -14.1}
{"smiles": "COc1ccc(CCN(C(=S)Nc2ccccc2)C2CC(=O)N(c3ccc(Cl)cc3)C2=O)cc1", "note": "(stereo not given)", "inhibition": 10.6}
{"smiles": "O=C(CSc1nnc2c(n1)[nH]c1ccc(Br)cc12)NCc1ccccc1", "inhibition": -0.52}
{"smiles": "CC(C)OCCCN1CC(=O)N2C(c3cccc([N+](=O)[O-])c3)c3[nH]c4ccccc4c3C[C@H]2C1=O", "note": "(stereo not given in full)", "inhibition": -24.2}
{"smiles": "O=C1[C@@H]2Cc3c([nH]c4ccccc34)C(c3cccc([N+](=O)[O-])c3)N2C(=O)CN1CCCO", "note": "(stereo not given in full)", "inhibition": -17.4}
{"smiles": "O=C(CCC(=O)Nc1cccc([N+](=O)[O-])c1)NN=Cc1cccs1", "inhibition": -28.9}
{"smiles": "Cc1cccc(NC(=O)C2CC(=O)n3c(nc4ccccc43)N2)c1", "note": "(stereo not given)", "inhibition": 10.7}
{"smiles": "O=C(NCc1nc2ccccc2[nH]1)C1=C[C@@H](c2csc3ccccc23)C[C@@H](OCCCCO)O1", "inhibition": -15}
{"smiles": "CCN(CC)C(=O)C(=O)c1cn(CC(=O)Nc2ccccc2OC)c2ccccc12", "inhibition": -10.6}
{"smiles": "O=C1CC(SCc2nc3ccccc3[nH]2)C(=O)N1c1cccc(Cl)c1", "note": "(stereo not given)", "inhibition": -4.5}
{"smiles": "CCN(CCc1nc2ccc(C)cc2[nH]1)C(=O)c1ccc2ncccc2c1", "inhibition": -5.17}
{"smiles": "Cc1ccc(C(=O)NCCc2nc3ccccc3[nH]2)cc1[N+](=O)[O-]", "inhibition": 0.93}
{"smiles": "O=C(Cn1cnc2ccccc21)Nc1cccc([N+](=O)[O-])c1", "inhibition": -15.4}
{"smiles": "COc1ccc(NC(=O)C2CC(=O)n3c(nc4ccccc43)N2)cc1", "note": "(stereo not given)", "inhibition": -2.67}
{"smiles": "O=C(Cn1cc(C(=O)c2ccco2)c2ccccc21)Nc1cccc(C(F)(F)F)c1", "inhibition": 2.74}
{"smiles": "COc1ccc(CCN(C(=O)c2cccc(F)c2)C2CC(=O)N(c3ccc(Br)cc3)C2=O)cc1", "note": "(stereo not given)", "inhibition": -8.56}
{"smiles": "CCN(CC)C(=O)C(=O)c1cn(CC(=O)N(CC)c2ccccc2)c2ccccc12", "inhibition": 2.19}
{"smiles": "O=C(Cn1cc(C(=O)C2CC2)c2ccccc21)Nc1cccc(C(F)(F)F)c1", "inhibition": 0.73}
